From article PMC4327866 (Journal of controlled release : official journal of the …, 2014)
Values joined by “and” are separate entries in the source; they are usually repeats but may differ in a detail not shown here. Identical values can stand only once. Blank lines part the entries; values can stand above or below the substance they belong to.

Key:
[1] = Optical characterization of the ELP phase diagram; type: physicochemical; conditions: for Tt (observed transition temperature): 25 μM in PBS, turbidity at 350 nm, ramp 1 °C min−1, maximum first derivative of the curve; for slope of transition temperature vs log10 concentration / y-intercept of transition temperature vs log10 concentration: log-linear regression of Tt vs concentration, 5–100 μM in PBS, mean [95% CI]; for temperature of phase separation (Figure 2 legend, approximate): optical density as a function of temperature and concentration; for Property at 37 °C: state of the protein polymer at 37 °C (soluble / nanoparticle / coacervate)
In short: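 Turbidity (350 nm) of protein polymer solutions in PBS was recorded as a function of temperature across several concentrations. Tt was the maximum of the first derivative of the curve. Observed Tt was reported at 25 μM. Slope and intercept came from log-linear regression, Tt = m Log₁₀[C_ELP] + b. Mean [95% CI].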

[2] = Dynamic light scattering: hydrodynamic radius and polydispersity; type: physicochemical; conditions: DLS; for nanoassembly by dynamic light scattering: below the transition temperature; for hydrodynamic radius at 37 °C: filtered through 0.2 μm cellulose acetate; for hydrodynamic radius retained below the transition temperature: 25 μM in PBS (Discussion); for temperature up to which the nanoparticles are stable: 4 to 60 °C in 1 °C increments
In short: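 Test protein polymers at 25 μM in PBS, passed through 0.2 μm cellulose acetate filters, spun at 4 °C, 1200 rpm to clear air bubbles, and overlaid with mineral oil against evaporation. Hydrodynamic radius and polydispersity were read on a DLS plate reader from 4 to 60 °C in 1 °C steps.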

[3] = Negative and cryogenic transmission electron microscopy of nanoparticles; type: physicochemical; conditions: average ± 95% confidence interval
In short: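 Samples at 25 μM, unfiltered or 0.2 μm filtered. Negative TEM used carbon-coated copper grids, excess wicked off, 2 wt% aqueous uranyl acetate stain, 100 kV. Cryo-TEM used plasma-treated lacey carbon grids plunged into liquid-nitrogen-cooled ethane, 80 kV. Sizes were averaged over three fields (>50 particles/image TEM; 20 cryo-TEM). Bilayer thickness was taken at three points per vesicle circumference. Mean ± 95% CI.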

[4] = set-up: species or system rats; conditions: rat, in vivo

Substance: G(VPGAG)192Y [A192]
- Tt (observed transition temperature) [1]: 61.9 °C
- slope of transition temperature vs log10 concentration [1]: −9.2 °C/log10(μM)
- y-intercept of transition temperature vs log10 concentration [1]: 74.9 °C
- temperature of phase separation (Figure 2 legend, approximate) ([1]; PBS): ~60 °C
- Property at 37 °C ([1]; PBS): soluble
- nanoassembly by dynamic light scattering ([2]; 25 μM in PBS): do not exhibit any signs of nanoassembly
- hydrodynamic radius at 37 °C ([2]; 25 μM in PBS, 37 °C): 5 nm

Substance: G(VPGVG VPGAG VPGAG)64Y [V2A192]
- Tt (observed transition temperature) [1]: 47.2 °C
- slope of transition temperature vs log10 concentration [1]: −5.8 °C/log10(μM)
- y-intercept of transition temperature vs log10 concentration [1]: 55.9 °C
- temperature of phase separation (Figure 2 legend, approximate) ([1]; PBS): around 47 °C
- Property at 37 °C ([1]; PBS): soluble
- nanoassembly by dynamic light scattering ([2]; 25 μM in PBS): do not exhibit any signs of nanoassembly
- hydrodynamic radius at 37 °C ([2]; 25 μM in PBS, 37 °C): 5 nm

Substance: MDWFKAFYDKVAEKFKEAFGLVPRGS G(VPGAG)192Y [L4F-A192]
- Tt (observed transition temperature) [1]: 45.8 °C
- depression of transition temperature below the parent ELP ([1]; at 25 μM): 14 °C
- temperature of phase separation / transition temperature ([1]; at 25 μM, optical density, PBS): above 47 °C
- slope of transition temperature vs log10 concentration [1]: −2.6 °C/log10(μM)
- y-intercept of transition temperature vs log10 concentration [1]: 49.6 °C
- Property at 37 °C ([1]; PBS): nanoparticle
- hydrodynamic radius retained below the transition temperature [2]: 50 nm
- temperature up to which the nanoparticles are stable ([2]; 25 μM in PBS): 46 °C
- polydispersity ([2]; 25 μM in PBS, 37 °C): 9 nm
- nanoassembly by dynamic light scattering ([2]; 25 μM in PBS): form nanoparticles
- hydrodynamic radius at 37 °C ([2]; 25 μM in PBS, 37 °C): 50 nm and ~50 nm
- nanoparticle radius, negative TEM, unfiltered ([3]; 25 μM, 2 % uranyl acetate stain, unfiltered): 41 ± 16 nm
- vesicle radius, cryo-TEM, filtered ([3]; 25 μM, filtered through 0.2 μm): 43 ± 17 nm and 43 nm
- vesicle radius, cryo-TEM, unfiltered ([3]; 25 μM, unfiltered): 36 ± 13 nm
- membrane thickness, cryo-TEM, filtered ([3]; 0.2 um filtered, n = 8): 6.8 ± 0.7 nm and 6.8 nm
- membrane (wall) thickness, cryo-TEM, unfiltered ([3]; unfiltered, n = 18): 8.4 ± 1.3 nm and 8.4 nm
- Plasma clearance, CLp [4]: 0.37 mL/min
- Volume of distribution, V0 [4]: 26 mL
- plasma half-life (approximate) [4]: approximately 1 hr
- volume of distribution relative to free L4F peptide [4]: approximately twice

Substance: MDWFKAFYDKVAEKFKEAFGLVPRGS G(VPGVG VPGAG VPGAG)64Y [L4F-V2A192]
- Tt (observed transition temperature) [1]: 34.3 °C
- slope of transition temperature vs log10 concentration [1]: −1.3 °C/log10(μM)
- y-intercept of transition temperature vs log10 concentration [1]: 36.2 °C
- temperature of phase separation (Figure 2 legend, approximate) ([1]; PBS): about 34 °C
- hydrodynamic radius retained below the transition temperature [2]: 42 nm
- temperature up to which the nanoparticles are stable ([2]; 25 μM in PBS): 34 °C
- nanoassembly by dynamic light scattering ([2]; 25 μM in PBS): form nanoparticles
- hydrodynamic radius at 37 °C ([2]; 25 μM in PBS, 37 °C): 42 nm and ~50 nm

- Plasma clearance, CLp [4]: 0.12 mL/min
- Volume of distribution, V0 [4]: 12 mL
Substance: Met-Asp-Trp-Phe-Lys-Ala-Phe-Tyr-Asp-Lys-Val-Ala-Glu-Lys-Phe-Lys-Glu-Ala-Phe-Leu-FITC [Free L4F, reference compound]
